High-throughput results as filed in PubChem BioAssay.
KCNK9 inh-1 = blocks the human KCNK9 two-pore domain potassium channel; Q9NPC2; AID 488922; B-score at 10 µM; HEK293 KCNK9, FluxOR thallium flux fluorescence; active compounds read low; 310,000 compounds, 1.2% hits;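 active means ratio B-score over 3 SD below the library mean, with starting fluorescence within 5 SD of its mean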;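 further: negative B-score means less thallium flux so channel inhibition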
KCNQ1 inh = blocks the human KCNQ1 potassium channel | 310,000 compounds, 1.3% hits | CHO-K1 KCNQ1, FluxOR thallium flux fluorescence; active compounds read high | B-score at 10 µM | P51787 | AID 2642;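 active means compounds whose thallium flux B-score, printed positive for inhibition, exceeds three library SD while starting fluorescence stays within three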;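 further: channel opened by potassium depolarization with thallium stimulus after 20 min compound exposure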
KCNQ1 pot = human KCNQ1 channel potentiation or activation. B-score at 10 µM. 310,000 compounds, 0.35% hits. P51787. CHO-K1 KCNQ1, thallium flux FluxOR fluorescence; active compounds read high;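 active means fluorescence ratio B-score, a plate-corrected score, at least three library SD, with initial intensity B-score within 5 SD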
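Assay system: CHO-K1 cells stably expressing KCNQ1; Medium: assay buffer with matched DMSO; Also added: K+/Tl+ depolarizing stimulus; Dosing: single dose; Timing: dye 90 min, compound 20 min, room temperature; Measured by: kinetic FluxOR thallium fluorescence, 10-s 1-Hz baseline, 110-s post-stimulus read; Read-out: peak-minus-minimum fluorescence over initial fluorescence, negative-control normalized, B-scored.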
hERG rescue = shields human hERG channel from block by proarrhythmic agents | Q12809 | CHO-hERG, FluxOR thallium flux, dofetilide IC70 present | activation (rescue from dofetilide block), less the hit threshold, % at 10 µM | 310,000 compounds, 0.51% hits;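 active means activation above the mean of controls blocked by dofetilide plus 5 SD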;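 further: thallium influx through hERG after potassium depolarization seen as dye fluorescence rise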
KCNK3 inh = human KCNK3 channel inhibition, primary screen. O14649. AID 602410. CHO-KCNK3 thallium flux, FluxOR fluorescence; active compounds read low. 340,000 compounds, 0.84% hits. B-score at 10 µM;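 active means B-score under library mean minus 4 SD, starting fluorescence ratio at most library mean plus 5 SD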;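 further: more negative B-score means stronger inhibition of thallium flux through KCNK3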
Kir21 block = Kir2.1 (mouse) channel inhibition. P35561. HEK293-Kir2.1, FluxOR thallium flux fluorescence; active compounds read low. B-score at 10 µM. 310,000 compounds, 0.85% hits;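 active means fluorescence ratio B-score at or below minus 3 SD of library scores, with starting-brightness B-score within 2 SD, cut at about -4.2 in these data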;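 further: channel flux triggered by added potassium and thallium sulfate stimulus; B-score of peak minus minimum fluorescence over baseline after thallium stimulus; more negative B-score means stronger Kir2.1 block with less thallium influx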
hERG inh = hERG (human) inhibition as Kir2.1 counter-screen; inhibition, % at 10 µM; 320 compounds, 20% hits; shares compounds with Kir21 block; hERG-expressing cells, thallium flux;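 further: host cells are CHO cells stably expressing hERG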
KCNK9 inh-2 = selectivity of Kir2.1 inhibitors: effect on human KCNK9; shares compounds with Kir21 block; KCNK9-expressing cells, ion flux inhibition; inhibition, % at 10 µM; 320 compounds, 5% hits; AID 2329
Kir21 ephys inh = blocks mouse Kir2.1 current in automated electrophysiology; AID 463252; shares compounds with Kir21 block; 320 compounds, 71% hits; inhibition, % at 25 µM; Kir2.1 cells, automated patch-clamp current inhibition
KCNK9 block conf = confirmation of human KCNK9 potassium channel inhibitors; HEK293 KCNK9 cells, FluxOR thallium flux fluorescence; shares compounds with KCNK9 inh-1; 4,900 compounds, 43% hits; inhibition, % at 10 µM;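 active means thallium signal inhibited by more than 5 SD of the compound-free buffer control wells, on both duplicate plates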;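 further: 0% = assay buffer control wells without compound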
Kir21 sel = selectivity of KCNK9 modulators against mouse Kir2.1. shares compounds with KCNK9 inh-1. Kir2.1 cells, FluxOR thallium flux fluorescence. inhibition, % at 10 µM. 4,900 compounds, 4% hits;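 active means thallium signal drop more than 5 SD beyond the mean of the no-compound control wells, seen in both duplicate plates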;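 further: signal is fluorescence rise after thallium addition divided by baseline fluorescence; plate controls were assay buffer only for no effect and full block by chlorpromazine control for full effect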
KCNK9 uninduced = second counter-screen for KCNK9 modulators: effect in non-induced cells | shares compounds with KCNK9 inh-1 | non-induced KCNK9-HEK293, FluxOR thallium flux | inhibition, % at 10 µM | 4,900 compounds, 40% hits | AID 492997;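 active means thallium signal drop beyond 5 SD of the untreated control mean, on both duplicate plates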;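 further: plate controls were buffer only IC0 wells for no effect and SID17386958 at its maximal inhibitory level for full effect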
Active calls of the source: *. Rows were chosen to be rich in hits. Some 3.7% of all compounds tested hit in one or more screens of this group. Unless noted, how the calls were made is not given here.

COc1ccc(CNCCc2ccc3c(c2)OCO3)cc1Br was read as KCNK9 inh-1 inactive, KCNQ1 inh inactive, KCNQ1 pot inactive, hERG rescue -6.7, KCNK3 inh inactive, Kir21 block -11.5*, hERG inh 46.0%*, KCNK9 inh-2 inactive and Kir21 ephys inh 82.5%*.
`COC1=CC(=O)OC(CCc2ccc3c(c2)OCO3)C1` (stereo not drawn) gave KCNK3 inh inactive.
C[C@]12CC[C@H]3[C@@H](CCC4=CC(=O)CC[C@@]43O)[C@@H]1CCC2=O was read as KCNK9 inh-1 inactive, KCNQ1 inh inactive, KCNQ1 pot inactive, hERG rescue -12.4, KCNK3 inh inactive and Kir21 block -1.27.
`CCOc1ccc(Cl)cc1CNCCc1ccccc1F` gave KCNK9 inh-1 inactive, KCNQ1 inh inactive, KCNQ1 pot inactive, hERG rescue -5.0, KCNK3 inh inactive, Kir21 block -8.94*, hERG inh inactive, KCNK9 inh-2 inactive and Kir21 ephys inh 52.4%*.
`CCN(C(=O)COC(=O)c1cc(C)n(C2CC2)c1C)c1ccccc1` gave KCNK3 inh inactive.
`CCc1ccc(CN2CCN(Cc3ccc(SC)cc3)CC2)cc1` gave KCNK9 inh-1 inactive, KCNQ1 inh inactive, KCNQ1 pot inactive, hERG rescue -7.6, KCNK3 inh inactive, Kir21 block -7.15*, hERG inh 60.0%*, KCNK9 inh-2 inactive, Kir21 ephys inh 15.4%*, KCNK9 block conf inactive, Kir21 sel 60.0%* and KCNK9 uninduced inactive.
Screening COc1cc(C)c(CN2CC=C(c3ccc(F)cc3)CC2)cc1C returned KCNK9 inh-1 inactive, KCNQ1 inh inactive, KCNQ1 pot inactive, hERG rescue -9.1, KCNK3 inh inactive, Kir21 block 0.94, KCNK9 block conf inactive, Kir21 sel inactive and KCNK9 uninduced inactive.
For COC(=O)C1=C(c2ccc(-c3ccccc3)c(F)c2)C[C@@H]2CC[C@H]1N2C(=O)NCCc1ccccc1 the results were KCNK3 inh inactive.
Cc1cccn2c(=O)c3c(nc12)N1CCC(Cc2ccccc2)CC1C1(C3)C(=O)N(C)C(=O)N(C)C1=O (stereo not drawn) was read as KCNK9 inh-1 -6.63*, KCNQ1 inh inactive, KCNQ1 pot inactive, hERG rescue -11.3, KCNK3 inh inactive and Kir21 block 1.1.
For O=C(Nc1ccc2ccccc2c1)c1nn(C23CC4CC(CC(C4)C2)C3)cc1Br the results were KCNK9 inh-1 inactive, KCNQ1 inh inactive, KCNQ1 pot inactive, hERG rescue -11.7, KCNK3 inh inactive, Kir21 block -0.03, KCNK9 block conf inactive, Kir21 sel inactive and KCNK9 uninduced inactive.
`O=C(c1ccc(Cl)cc1)C1CCCN(Cc2cccc3cccnc23)C1` (stereo not drawn) gave KCNK9 inh-1 inactive, KCNQ1 inh inactive, KCNQ1 pot inactive, hERG rescue 0.8, KCNK3 inh inactive, Kir21 block -1.13, KCNK9 block conf inactive, Kir21 sel inactive and KCNK9 uninduced inactive.
